According to article PMC7741178 (Bioorganic & medicinal chemistry, 2020):

Assays:
Format in all cases: cell-based
HIV-1 NL4.3 (X4) = assay: HIV-1 NL4.3 replication in MT-4 cells; conditions: HIV-1 NL4.3 in MT-4 cells
Outline: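 MT-4 cells at 3.75×10^5 cells/mL in RPMI 1640 with 10% FBS and 2 mM L-glutamine were preincubated 15 min with test compound. HIV-1 NL4.3 (30 pg/well) was then added and cells were kept at 37 °C. On day 4, viability was read by MTS/PES at 490 and 700 nm, giving the IC50 for viral replication. Mean ± SD, n = 2 or 3.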

human CD4 (CD4-YFP) = human CD4 (CD4-YFP) (Homo sapiens, UniProt P01730); assay: CD4 down-modulation in CD4-YFP transfected CHO cells; conditions: for CD4 down-modulation (in words): CD4-YFP CHO cells
Outline: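 CHO cells stably expressing human CD4 fused at its C-terminus to YFP were exposed for 24 h at 37 °C to 1:5 serial dilutions of test compound. Cells were washed, fixed in 1% formaldehyde, and read at once by flow cytometry (488 nm laser). YFP MFI was expressed as % of matched untreated cells, after subtracting the background of non-transfected cells. IC50 is the 50% decrease in CD4. Mean ± SD, n = 3.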

MT-4 cells = assay: Cytotoxicity in MT-4 cells; conditions: CC50 MT-4 cells / IC50 CD4 down-modulation

Row | SMILES | anti-HIV activity (in words) (HIV-1 NL4.3 (X4)) | CD4 down-modulation (in words) (human CD4 (CD4-YFP)) | therapeutic indices (CC50/IC50 for CD4) (MT-4 cells) | IC50 (human CD4 (CD4-YFP))
1 | Cc1ccc(S(=O)(=O)N2CCc3cc(C(C)(C)C)cc(n3)CCN(S(=O)(=O)c3ccc(C)cc3)CC2)cc1 [Compound 16, 12-tert-Butyl-4,7-bis(p-toluenenesulfonyl)-4,7,14-triazabicyclo[8.3.1]tetradeca-1(14),1 0,12-triene] | no observable | no observable |  | 
2 | C=C1CN(S(=O)(=O)c2ccc(C)cc2)CCc2cc(CC(C)C)cc(n2)CCN(S(=O)(=O)c2ccc(C)cc2)C1.Cl [Compound 3k, 13-Isobutyl-6-methylene-4,8-di(p-toluenesulfonyl)-4,8,15-triazabicyclo[9.3.1]pentadeca-1(15),11,13-triene] |  |  | exceeding 100 | 
3 | C=C1CN(S(=O)(=O)c2ccc(C)cc2)Cc2cccc3cc4cccc(c4nc23)CN(S(=O)(=O)c2ccc(C)cc2)C1 [Compound 23, 9-Methylene-7,11,19-7,11-bis(p-toluenesulfonyl)-triazatetracyclo[15.3.1.0^5,20.0^13,18]henicosa-1(21),2,4,13,15,17,19-heptaene] | no observable | no observable |  | 
4 | C=C1CN(S(=O)(=O)c2ccc(C)cc2)CCc2cc(CCCC)cc(n2)CCN(S(=O)(=O)c2ccc(C)cc2)C1.Cl [Compound 3j, 13-Butyl-6-methylene-4,8-di(p-toluenesulfonyl)-4,8,15-triazabicyclo[9.3.1]pentadeca-1(15),11,13-triene] |  |  | exceeding 100 | 500 nM
